Results: ChEMBL document CHEMBL1275559, “Complex ciprofloxacin resistome revealed by screening a Pseudomonas aeruginosa mutant library for altered susceptibility” (2008)
Activity calls are given as the source filed them.

Tests used:
Pseudomonas aeruginosa [1] = assay: Upregulation of putative phage tail protein in Pseudomonas aeruginosa PA0619 at MIC; assay type: functional, organism-based
Pseudomonas aeruginosa [2] = assay: Upregulation of putative tail fiber protein in Pseudomonas aeruginosa PA0620 at 0.3 times MIC; assay type: functional, organism-based
Pseudomonas aeruginosa [3] = assay: Upregulation of putative tail fiber protein in Pseudomonas aeruginosa PA0620 at MIC; assay type: functional, organism-based
Pseudomonas aeruginosa [4] = assay: Upregulation of putative phage tail tube protein in Pseudomonas aeruginosa PA0623 at 0.3 times MIC; assay type: functional, organism-based
Pseudomonas aeruginosa [5] = assay: Upregulation of putative tail fiber assembly protein in Pseudomonas aeruginosa PA0621 at 0.3 times MIC; assay type: functional, organism-based
Pseudomonas aeruginosa [6] = assay: Upregulation of putative tail fiber assembly protein in Pseudomonas aeruginosa PA0621 at MIC; assay type: functional, organism-based
Pseudomonas aeruginosa [7] = assay: Upregulation of putative phage tail sheath protein in Pseudomonas aeruginosa PA0622 at 0.3 times MIC after 48 hrs; assay type: functional, organism-based
Pseudomonas aeruginosa [8] = assay: Upregulation of putative phage tail sheath protein in Pseudomonas aeruginosa PA0622 at MIC after 48 hrs; assay type: functional, organism-based
Pseudomonas aeruginosa [9] = assay: Upregulation of putative phage tail tube protein in Pseudomonas aeruginosa PA0623 at MIC; assay type: functional, organism-based
Pseudomonas aeruginosa [10] = assay: Upregulation of conserved hypothetical protein in Pseudomonas aeruginosa PA0624 at 0.3 times MIC; assay type: functional, organism-based
Method in brief: (§1)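 P. aeruginosa cells were treated with ciprofloxacin at 0.3× MIC or 1× MIC. Gene expression trend was scored relative to untreated cells.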

Pseudomonas aeruginosa [11] = assay: Upregulation of putative tail formation protein in Pseudomonas aeruginosa PA0626 at 0.3 times MIC; assay type: functional, organism-based
Pseudomonas aeruginosa [12] = assay: Upregulation of hypothetical protein in Pseudomonas aeruginosa PA0630 at 0.3 times MIC; assay type: functional, organism-based; method in brief: as §1
Pseudomonas aeruginosa [13] = assay: Upregulation of hypothetical protein in Pseudomonas aeruginosa PA0630 at MIC; assay type: functional, organism-based; method in brief: as §1
Pseudomonas aeruginosa [14] = assay: Upregulation of putative major tail protein V in Pseudomonas aeruginosa PA0633 at MIC; assay type: functional, organism-based; method in brief: as §1
Pseudomonas aeruginosa [15] = assay: Upregulation of hypothetical protein in Pseudomonas aeruginosa PA0634 at 0.3 times MIC; assay type: functional, organism-based; method in brief: as §1
Pseudomonas aeruginosa [16] = assay: Upregulation of hypothetical protein in Pseudomonas aeruginosa PA0634 at MIC; assay type: functional, organism-based; method in brief: as §1
Pseudomonas aeruginosa [17] = assay: Upregulation of putative phage tail assembly protein in Pseudomonas aeruginosa PA0640 at 0.3 times MIC; assay type: functional, organism-based; method in brief: as §1
Pseudomonas aeruginosa [18] = assay: Upregulation of putative phage tail assembly protein in Pseudomonas aeruginosa PA0640 at MIC; assay type: functional, organism-based; method in brief: as §1
Pseudomonas aeruginosa [19] = assay: Upregulation of putative phage-related protein, tail component in Pseudomonas aeruginosa PA0641 at 0.3 times MIC; assay type: functional, organism-based
Pseudomonas aeruginosa [20] = assay: Upregulation of putative phage-related protein, tail component in Pseudomonas aeruginosa PA0641 at MIC; assay type: functional, organism-based
Pseudomonas aeruginosa [21] = assay: Upregulation of conserved hypothetical protein in Pseudomonas aeruginosa PA0647 at 0.3 times MIC; assay type: functional, organism-based; method in brief: as §1
Pseudomonas aeruginosa [22] = assay: Upregulation of conserved hypothetical protein in Pseudomonas aeruginosa PA0647 at MIC; assay type: functional, organism-based; method in brief: as §1
Pseudomonas aeruginosa [23] = assay: Upregulation of hypothetical protein in Pseudomonas aeruginosa PA0736-PA0737 at 0.3 times MIC; assay type: functional, organism-based; method in brief: as §1
Pseudomonas aeruginosa [24] = assay: Upregulation of hypothetical protein in Pseudomonas aeruginosa PA0736-PA0737 at MIC; assay type: functional, organism-based; method in brief: as §1
Pseudomonas aeruginosa [25] = assay: Upregulation of conserved hypothetical protein in Pseudomonas aeruginosa PA1433 at MIC after 48 hrs; assay type: functional, organism-based
Pseudomonas aeruginosa [26] = assay: Upregulation of putative permease of ABC transporter in Pseudomonas aeruginosa PA2060 at 0.3 times MIC after 48 hrs; assay type: functional, organism-based
Pseudomonas aeruginosa [27] = assay: Downregulation of hypothetical protein in Pseudomonas aeruginosa PA3276 at 0.3 times MIC after 48 hrs; assay type: functional, organism-based
Pseudomonas aeruginosa [28] = assay: Upregulation of conserved hypothetical protein in Pseudomonas aeruginosa PA3784 at MIC after 48 hrs; assay type: functional, organism-based
Pseudomonas aeruginosa [29] = assay: Upregulation of possible nuclease or phosphatase in Pseudomonas aeruginosa PA3958 at 0.3 times MIC after 48 hrs; assay type: functional, organism-based
Pseudomonas aeruginosa [30] = assay: Upregulation of possible nuclease or phosphatase in Pseudomonas aeruginosa PA3958 at MIC after 48 hrs; assay type: functional, organism-based
Pseudomonas aeruginosa [31] = assay: Upregulation of hypothetical protein in Pseudomonas aeruginosa PA0338 at MIC; assay type: functional, organism-based; method in brief: as §1
Pseudomonas aeruginosa [32] = assay: Upregulation of putative tail length determination protein in Pseudomonas aeruginosa PA0636 at 0.3 times MIC; assay type: functional, organism-based
Pseudomonas aeruginosa [33] = assay: Upregulation of putative tail length determination protein in Pseudomonas aeruginosa PA0636 at MIC; assay type: functional, organism-based
Pseudomonas aeruginosa [34] = assay: Upregulation of putative minor tail protein L in Pseudomonas aeruginosa PA0638 at MIC; assay type: functional, organism-based; method in brief: as §1
Pseudomonas aeruginosa [35] = assay: Upregulation of putative major tail protein V in Pseudomonas aeruginosa PA0633 at 0.3 times MIC; assay type: functional, organism-based; method in brief: as §1
Pseudomonas aeruginosa [36] = assay: Upregulation of putative tail formation protein in Pseudomonas aeruginosa PA0626 at MIC; assay type: functional, organism-based
Pseudomonas aeruginosa [37] = assay: Upregulation of conserved hypothetical protein in Pseudomonas aeruginosa PA0624 at MIC; assay type: functional, organism-based; method in brief: as §1
Pseudomonas aeruginosa [38] = assay: Upregulation of conserved hypothetical protein in Pseudomonas aeruginosa PA0613 at MIC after 48 hrs; assay type: functional, organism-based
Pseudomonas aeruginosa [39] = assay: Upregulation of ygdP gene in Pseudomonas aeruginosa PA0336 at 0.3 times MIC relative to untreated control; assay type: functional, organism-based
Pseudomonas aeruginosa [40] = assay: Upregulation of ygdP gene in Pseudomonas aeruginosa PA0336 at 1 times MIC relative to untreated control; assay type: functional, organism-based
Pseudomonas aeruginosa [41] = assay: Upregulation of mexB gene in Pseudomonas aeruginosa PA0426 at 0.3 times MIC relative to untreated control; assay type: functional, organism-based; method in brief: as §1
Pseudomonas aeruginosa [42] = assay: Upregulation of oprM gene in Pseudomonas aeruginosa PA0427 at 1 times MIC relative to untreated control; assay type: functional, organism-based; method in brief: as §1
Pseudomonas aeruginosa [43] = assay: Downregulation of oprF gene in Pseudomonas aeruginosa PA1777 at 1 times MIC relative to untreated control; assay type: functional, organism-based; method in brief: as §1
Pseudomonas aeruginosa [44] = assay: Downregulation of tig gene in Pseudomonas aeruginosa PA1800 at 1 times MIC relative to untreated control; assay type: functional, organism-based; method in brief: as §1
Pseudomonas aeruginosa [45] = assay: Downregulation of betT1 gene in Pseudomonas aeruginosa PA5375 at 0.3 times MIC relative to untreated control; assay type: functional, organism-based; method in brief: as §1
Pseudomonas aeruginosa [46] = assay: Upregulation of nuoN gene in Pseudomonas aeruginosa PA2649 at 0.3 times MIC; assay type: functional, organism-based; method in brief: as §1
Pseudomonas aeruginosa [47] = assay: Upregulation of hitB gene in Pseudomonas aeruginosa PA4688 at 0.3 times MIC; assay type: functional, organism-based; method in brief: as §1
Pseudomonas aeruginosa [48] = assay: Upregulation of hitB gene in Pseudomonas aeruginosa PA4688 at MIC; assay type: functional, organism-based; method in brief: as §1
Pseudomonas aeruginosa [49] = assay: Upregulation of mutL gene in Pseudomonas aeruginosa PA4946 at MIC; assay type: functional, organism-based; method in brief: as §1
Pseudomonas aeruginosa [50] = assay: Downregulation of nuoG gene in Pseudomonas aeruginosa PA2642 at MIC; assay type: functional, organism-based; method in brief: as §1
Pseudomonas aeruginosa [51] = assay: Downregulation of adhA gene in Pseudomonas aeruginosa PA5427 at MIC; assay type: functional, organism-based; method in brief: as §1
Pseudomonas aeruginosa [52] = assay: Upregulation of atpB gene in Pseudomonas aeruginosa PA5560 at MIC; assay type: functional, organism-based; method in brief: as §1
Pseudomonas aeruginosa [53] = assay: Upregulation of gidA gene in Pseudomonas aeruginosa PA5565 at MIC; assay type: functional, organism-based; method in brief: as §1
Pseudomonas aeruginosa [54] = assay: Upregulation of hypothetical protein in Pseudomonas aeruginosa PA0338 at 0.3 times MIC; assay type: functional, organism-based; method in brief: as §1
Pseudomonas aeruginosa [55] = assay: Upregulation of putative sensor/response regulator hybrid in Pseudomonas aeruginosa PA1611 at 0.3 times MIC; assay type: functional, organism-based
Pseudomonas aeruginosa [56] = assay: Upregulation of hypothetical protein in Pseudomonas aeruginosa PA4459 at MIC; assay type: functional, organism-based; method in brief: as §1
Pseudomonas aeruginosa [57] = assay: Upregulation of hypothetical protein in Pseudomonas aeruginosa PA4685 at 0.3 times MIC; assay type: functional, organism-based; method in brief: as §1
Pseudomonas aeruginosa [58] = assay: Upregulation of conserved hypothetical protein in Pseudomonas aeruginosa PA0613 at 0.3 times MIC after 48 hrs; assay type: functional, organism-based
Pseudomonas aeruginosa [59] = assay: Upregulation of conserved hypothetical protein in Pseudomonas aeruginosa PA0615 at 0.3 times MIC; assay type: functional, organism-based; method in brief: as §1
Pseudomonas aeruginosa [60] = assay: Upregulation of hypothetical protein in Pseudomonas aeruginosa PA0616 at 0.3 times MIC; assay type: functional, organism-based; method in brief: as §1
Pseudomonas aeruginosa [61] = assay: Upregulation of conserved hypothetical protein in Pseudomonas aeruginosa PA0615 at MIC; assay type: functional, organism-based; method in brief: as §1
Pseudomonas aeruginosa [62] = assay: Upregulation of hypothetical protein in Pseudomonas aeruginosa PA0616 at MIC; assay type: functional, organism-based; method in brief: as §1
Pseudomonas aeruginosa [63] = assay: Upregulation of putative base plate assembly protein W in Pseudomonas aeruginosa PA0617 at 0.3 times MIC; assay type: functional, organism-based; method in brief: as §1
Pseudomonas aeruginosa [64] = assay: Upregulation of putative base plate assembly protein W in Pseudomonas aeruginosa PA0617 at MIC; assay type: functional, organism-based; method in brief: as §1
Pseudomonas aeruginosa [65] = assay: Upregulation of putative phage base plate assembly protein in Pseudomonas aeruginosa PA0618 at 0.3 times MIC; assay type: functional, organism-based; method in brief: as §1
Pseudomonas aeruginosa [66] = assay: Upregulation of putative phage base plate assembly protein in Pseudomonas aeruginosa PA0618 at MIC; assay type: functional, organism-based; method in brief: as §1
Pseudomonas aeruginosa [67] = assay: Upregulation of putative phage tail protein in Pseudomonas aeruginosa PA0619 at 0.3 times MIC; assay type: functional, organism-based; method in brief: as §1
Pseudomonas aeruginosa [68] = assay: Downregulation of betT1 gene in Pseudomonas aeruginosa PA5375 at 0.3 times MIC relative to untreated control

Measured: Activity

O=C(O)c1cn(C2CC2)c2cc(N3CCNCC3)c(F)cc2c1=O
active: Pseudomonas aeruginosa [1] | Pseudomonas aeruginosa [2] | Pseudomonas aeruginosa [3] | Pseudomonas aeruginosa [4] | Pseudomonas aeruginosa [5] | Pseudomonas aeruginosa [6] | Pseudomonas aeruginosa [7] | Pseudomonas aeruginosa [8] | Pseudomonas aeruginosa [9] | Pseudomonas aeruginosa [10] | Pseudomonas aeruginosa [11] | Pseudomonas aeruginosa [12] | Pseudomonas aeruginosa [13] | Pseudomonas aeruginosa [14] | Pseudomonas aeruginosa [15] | Pseudomonas aeruginosa [16] | Pseudomonas aeruginosa [17] | Pseudomonas aeruginosa [18] | Pseudomonas aeruginosa [19] | Pseudomonas aeruginosa [20] | Pseudomonas aeruginosa [21] | Pseudomonas aeruginosa [22] | Pseudomonas aeruginosa [23] | Pseudomonas aeruginosa [24] | Pseudomonas aeruginosa [25] | Pseudomonas aeruginosa [26] | Pseudomonas aeruginosa [27] | Pseudomonas aeruginosa [28] | Pseudomonas aeruginosa [29] | Pseudomonas aeruginosa [30] | Pseudomonas aeruginosa [31] | Pseudomonas aeruginosa [32] | Pseudomonas aeruginosa [33] | Pseudomonas aeruginosa [34] | Pseudomonas aeruginosa [35] | Pseudomonas aeruginosa [36] | Pseudomonas aeruginosa [37] | Pseudomonas aeruginosa [38] | Pseudomonas aeruginosa [39] | Pseudomonas aeruginosa [40] | Pseudomonas aeruginosa [41] | Pseudomonas aeruginosa [42] | Pseudomonas aeruginosa [43] | Pseudomonas aeruginosa [44] | Pseudomonas aeruginosa [45] | Pseudomonas aeruginosa [46] | Pseudomonas aeruginosa [47] | Pseudomonas aeruginosa [48] | Pseudomonas aeruginosa [49] | Pseudomonas aeruginosa [50] | Pseudomonas aeruginosa [51] | Pseudomonas aeruginosa [52] | Pseudomonas aeruginosa [53] | Pseudomonas aeruginosa [54] | Pseudomonas aeruginosa [55] | Pseudomonas aeruginosa [56] | Pseudomonas aeruginosa [57] | Pseudomonas aeruginosa [58] | Pseudomonas aeruginosa [59] | Pseudomonas aeruginosa [60] | Pseudomonas aeruginosa [61] | Pseudomonas aeruginosa [62] | Pseudomonas aeruginosa [63] | Pseudomonas aeruginosa [64] | Pseudomonas aeruginosa [65] | Pseudomonas aeruginosa [66] | Pseudomonas aeruginosa [67] | Pseudomonas aeruginosa [68]
